What was measured:
RXF 393 = assay: Concentration required to kill 50% of human RXF 393 renal cancer cells; format: functional
Outline: (§1)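 NCI 60-cell-line human tumour panel. Continuous 48 h drug exposure, then sulforhodamine B assay for cell viability. […] GI50 and TGI are generated from the same curves.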

EKVX = assay: Concentration required to kill 50% of human EKVX non-small cell lung cancer cells; format: functional; outline: as §1
SK-MEL-5 = assay: Concentration required to kill 50% of human SK-MEL-5 melanoma cells; format: functional; outline: as §1
UACC-62 = assay: Concentration required to kill 50% of human UACC-62 melanoma cells; format: functional
Outline: (§2)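 NCI 60-cell human cancer panel run at the National Cancer Institute. Cells exposed to compound for 48 h, with a sulforhodamine B read-out.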

DU-145 = assay: Concentration required to kill 50% of human DU-145 prostate cancer cells; format: functional; outline: as §1
[1] = The concentration required for inhibiting the growth of the murine B16-F0 melanoma cells by 50%; format: functional; conditions: Mus musculus, B16F0
Outline: (§3)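 MTT growth inhibition in murine lines grown in DMEM with 10% FBS, HEPES, glutamine, pen/strep at 37 °C, 5% CO2. Seeded 80 000 cells/well, continuous drug exposure (DMSO stock diluted in DMEM) for 72 h, quadruplicate wells per concentration. MTT added for 4 h, formazan dissolved in acid 2-propanol, read at 570 nm (reference 630 nm). IC50 extrapolated from averaged absorbance curves.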

HL-60 = assay: Concentration required to kill 50% of human HL-60 leukemia cells; format: functional; outline: as §1
HCT-116 = assay: Concentration required to kill 50% of human HCT116 colon cancer cells; format: functional; outline: as §1
Malme-3M = assay: Concentration required to kill 50% of human MALME-3M melanoma cells; format: functional; outline: as §1
SF-268 = assay: Concentration required to kill 50% of human SF-268 CNS cancer cells; format: functional; outline: as §1
A498 = assay: Concentration required to kill 50% of human A-498 renal cancer cells; format: functional; outline: as §1
[2] = Concentration required to kill 50% of human T-47D breast cancer cells; format: functional, Cancer cell lines; outline: as §2
[3] = Concentration required to kill 50% of human RPMI-8226 leukemia cells; format: functional; outline: as §1
OVCAR-5 = assay: Concentration required to kill 50% of human OVCAR-5 ovarian cancer cells; format: functional; outline: as §1
IGROV-1 = assay: Concentration required to kill 50% of human IGROV1 ovarian cancer cells; format: functional; outline: as §1
CAKI-1 = assay: Concentration required to kill 50% of human CAKI-1 renal cancer cells; format: functional; outline: as §1
SNB-75 = assay: Concentration required to kill 50% of human SNB-75 CNS cancer cells; format: functional; outline: as §1
SF-295 = assay: Concentration required to kill 50% of human SF-295 CNS cancer cells; format: functional; outline: as §1
ACHN = assay: Concentration required to kill 50% of human ACHN renal cancer cells; format: functional; outline: as §1
OVCAR-3 = assay: Concentration required to kill 50% of human OVCAR-3 ovarian cancer cells; format: functional; outline: as §1
PC-3 = assay: Concentration required to kill 50% of human PC-3 prostate cancer cells; format: functional; outline: as §1
NCI-H226 = assay: Concentration required to kill 50% of human NCI-H226 non-small cell lung cancer cells; format: functional; outline: as §1
HCT-15 = assay: Concentration required to kill 50% of human HCT-15 colon cancer cells; format: functional; outline: as §1
NCI-H322M = assay: Concentration required to kill 50% of human NCI-H322M non-small cell lung cancer cells; format: functional; outline: as §1
OVCAR-4 = assay: Concentration required to kill 50% of human OVCAR-4 ovarian cancer cells; format: functional; outline: as §1
TK-10 = assay: Concentration required to kill 50% of human TK-10 renal cancer cells; format: functional; outline: as §2
HOP-62 = assay: Concentration required to kill 50% of human HOP-62 non-small cell lung cancer cells; format: functional; outline: as §1
SK-OV-3 = assay: Concentration required to kill 50% of human SK-OV-3 ovarian cancer cells; format: functional; outline: as §1
K562 [4] = assay: The concentration required for inhibiting the growth of the human K562 chronic myeloid leukemia cells by 50%; format: functional, cell-based
Outline: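 Drug exposure was […] in the dark, then cells were washed and plated at 10⁴ cells/well, eight wells per sample, and incubated 4 days. MTT was added for 5 h, formazan dissolved in DMSO and read at 550 nm.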

HCC 2998 = assay: Concentration required to kill 50% of human HCC2998 colon cancer cells; format: functional; outline: as §1
NCI-H23 = assay: Concentration required to kill 50% of human NCI-H23 non-small cell lung cancer cells; format: functional; outline: as §1
Hs-578T = assay: Concentration required to kill 50% of human Hs 578.T breast cancer cells; format: functional; outline: as §1
MDA-N = assay: Concentration required to kill 50% of human MDA-N breast cancer cells; format: functional; outline: as §1
MCF7S = assay: Concentration required to kill 50% of human MCF-7 breast cancer cells; format: functional; outline: as §1
MOLT-4 = assay: Concentration required to kill 50% of human MOLT-4 leukemia cells; format: functional; outline: as §1
SN12C = assay: Concentration required to kill 50% of human SN12C renal cancer cells; format: functional; outline: as §1
SF-539 = assay: Concentration required to kill 50% of human SF-539 CNS cancer cells; format: functional; outline: as §1
SW-620 = assay: Concentration required to kill 50% of human SW-620 colon cancer cells; format: functional; outline: as §1
SNB-19 = assay: Concentration required to kill 50% of human SNB-19 CNS cancer cells; format: functional; outline: as §1
SK-MEL-28 = assay: Concentration required to kill 50% of human SK-MEL-28 melanoma cells; format: functional; outline: as §1
SK-MEL-2 = assay: Concentration required to kill 50% of human SK-MEL-2 melanoma cells; format: functional; outline: as §1
HT-29 = assay: Concentration required to kill 50% of human HT-29 colon cancer cells; format: functional; outline: as §1
UO-31 = assay: Concentration required to kill 50% of human UO-31 renal cancer cells; format: functional; outline: as §2
NCI-H460 = assay: Concentration required to kill 50% of human NCI-H460 non-small cell lung cancer cells; format: functional; outline: as §1
A549 = assay: Concentration required to kill 50% of human A549/ATCC non-small cell lung cancer cells; format: functional; outline: as §1
BT-549 = assay: Concentration required to kill 50% of human BT-549 breast cancer cells; format: functional; outline: as §1
786-0 = assay: Concentration required to kill 50% of human 786-0 renal cancer cells; format: functional; outline: as §1
KM12 = assay: Concentration required to kill 50% of human KM12 colon cancer cells; format: functional; outline: as §1
MDA-MB-231 = assay: Concentration required to kill 50% of human MDA-MB-231/ATCC breast cancer cells; format: functional; outline: as §1
COLO 205 = assay: Concentration required to kill 50% of human COLO 205 colon cancer cells; format: functional; outline: as §1
HOP-92 = assay: Concentration required to kill 50% of human HOP-92 non-small cell lung cancer cells; format: functional; outline: as §1
LOX IMVI = assay: Concentration required to kill 50% of human LOX IMVI melanoma cells; format: functional; outline: as §1
NCI/ADR-RES = assay: Concentration required to kill 50% of human NCI/ADR-RES breast cancer cells; format: functional; outline: as §1
[5] = Concentration required to kill 50% of human U-251 CNS cancer cells; format: functional; outline: as §2
OVCAR-8 = assay: Concentration required to kill 50% of human OVCAR-8 ovarian cancer cells; format: functional; outline: as §1
L1210 = assay: The concentration required for inhibiting the growth of the murine L1210 leukemia cells by 50%; format: functional, cell-based; conditions: Mus musculus; outline: as §3
K562 [6] = assay: Concentration required to kill 50% of human K-562 leukemia cells; format: functional; outline: as §1
NCI-H522 = assay: Concentration required to kill 50% of human NCI-H522 non-small cell lung cancer cells; format: functional; outline: as §1

COc1cc2cc(C(=O)Nc3cc(N)c4ccccc4c3CCCl)[nH]c2c(OC)c1OC [CENTANAMYCIN]
Log 10 LC50 (RXF 393): -6.86
Log 10 LC50 (EKVX): -4.73
Log 10 LC50 (SK-MEL-5): -4.85
Log 10 LC50 (UACC-62): -6.49
Log 10 LC50 (DU-145): >-4.3
IC50 [1]: 150 nM
Log 10 LC50 (HL-60): >-4.3
Log 10 LC50 (HCT-116): -4.67
Log 10 LC50 (Malme-3M): >-4.3
Log 10 LC50 (SF-268): >-4.3
Log 10 LC50 (A498): >-4.3
Log 10 LC50 [2]: >-4.3
Log 10 LC50 [3]: >-4.3
Log 10 LC50 (OVCAR-5): -4.43
Log 10 LC50 (IGROV-1): >-4.3
Log 10 LC50 (CAKI-1): >-4.3
Log 10 LC50 (SNB-75): -5.78
Log 10 LC50 (SF-295): >-4.3
Log 10 LC50 (ACHN): >-4.3
Log 10 LC50 (OVCAR-3): >-4.3
Log 10 LC50 (PC-3): -4.81
Log 10 LC50 (NCI-H226): >-4.3
Log 10 LC50 (HCT-15): >-4.3
Log 10 LC50 (NCI-H322M): >-4.3
Log 10 LC50 (OVCAR-4): >-4.3
Log 10 LC50 (TK-10): -4.33
Log 10 LC50 (HOP-62): >-4.3
Log 10 LC50 (SK-OV-3): >-4.3
IC50 (K562 [4]): 45 nM
Log 10 LC50 (HCC 2998): -6.65
Log 10 LC50 (NCI-H23): -5.07
Log 10 LC50 (Hs-578T): >-4.3
Log 10 LC50 (MDA-N): >-4.3
Log 10 LC50 (MCF7S): -4.54
Log 10 LC50 (MOLT-4): >-4.3
Log 10 LC50 (SN12C): -5.65
Log 10 LC50 (SF-539): >-4.3
Log 10 LC50 (SW-620): >-4.3
Log 10 LC50 (SNB-19): >-4.3
Log 10 LC50 (SK-MEL-28): >-4.3
Log 10 LC50 (SK-MEL-2): -6.74
Log 10 LC50 (HT-29): -4.41
Log 10 LC50 (UO-31): >-4.3
Log 10 LC50 (NCI-H460): -4.81
Log 10 LC50 (A549): >-4.3
Log 10 LC50 (BT-549): -5.76
Log 10 LC50 (786-0): -4.58
Log 10 LC50 (KM12): >-4.3
Log 10 LC50 (MDA-MB-231): -4.58
Log 10 LC50 (COLO 205): -4.69
Log 10 LC50 (HOP-92): -4.42
Log 10 LC50 (LOX IMVI): -4.75
Log 10 LC50 (NCI/ADR-RES): -4.33
Log 10 LC50 [5]: -5.21
Log 10 LC50 (OVCAR-8): -4.69
IC50 (L1210): 180 nM
Log 10 LC50 (K562 [6]): >-4.3
Log 10 LC50 (NCI-H522): -5.53

COc1ccc(/C=C/C(=O)Nc2cc(N)c3ccccc3c2CCCl)nc1
IC50 [1]: 750 nM
IC50 (L1210): 550 nM

COc1cc2cc(C(=O)N3CC(CCl)c4c3cc(O)c3ccccc43)[nH]c2c(OC)c1OC (stereo not drawn)
IC50 [1]: 78 nM
IC50 (K562 [4]): 28 nM
IC50 (L1210): 8.4 nM

— ChEMBL document CHEMBL1144439, “A novel class of in vivo active anticancer agents: achiral seco-amino- and seco-hydroxycyclopropylbenz[e]indolone (seco-CBI) analogues of the duocarmycins and CC-1065” (J Med Chem, 2005)
